Laboratory results reported in ChEMBL document CHEMBL5653631, “A Potent and Selective ULK1 Inhibitor Suppresses Autophagy and Sensitizes Cancer Cells to Nutrient Stress” (iScience, 2018).

What was measured:
[1] = target: T1, Serine/threonine-protein kinase TAO1 (Homo sapiens) (UniProt Q7L7X3); experiment: Inhibition of human recombinant TAO1 at 40 nM related to control ULK1
T1 sequence (whole entry): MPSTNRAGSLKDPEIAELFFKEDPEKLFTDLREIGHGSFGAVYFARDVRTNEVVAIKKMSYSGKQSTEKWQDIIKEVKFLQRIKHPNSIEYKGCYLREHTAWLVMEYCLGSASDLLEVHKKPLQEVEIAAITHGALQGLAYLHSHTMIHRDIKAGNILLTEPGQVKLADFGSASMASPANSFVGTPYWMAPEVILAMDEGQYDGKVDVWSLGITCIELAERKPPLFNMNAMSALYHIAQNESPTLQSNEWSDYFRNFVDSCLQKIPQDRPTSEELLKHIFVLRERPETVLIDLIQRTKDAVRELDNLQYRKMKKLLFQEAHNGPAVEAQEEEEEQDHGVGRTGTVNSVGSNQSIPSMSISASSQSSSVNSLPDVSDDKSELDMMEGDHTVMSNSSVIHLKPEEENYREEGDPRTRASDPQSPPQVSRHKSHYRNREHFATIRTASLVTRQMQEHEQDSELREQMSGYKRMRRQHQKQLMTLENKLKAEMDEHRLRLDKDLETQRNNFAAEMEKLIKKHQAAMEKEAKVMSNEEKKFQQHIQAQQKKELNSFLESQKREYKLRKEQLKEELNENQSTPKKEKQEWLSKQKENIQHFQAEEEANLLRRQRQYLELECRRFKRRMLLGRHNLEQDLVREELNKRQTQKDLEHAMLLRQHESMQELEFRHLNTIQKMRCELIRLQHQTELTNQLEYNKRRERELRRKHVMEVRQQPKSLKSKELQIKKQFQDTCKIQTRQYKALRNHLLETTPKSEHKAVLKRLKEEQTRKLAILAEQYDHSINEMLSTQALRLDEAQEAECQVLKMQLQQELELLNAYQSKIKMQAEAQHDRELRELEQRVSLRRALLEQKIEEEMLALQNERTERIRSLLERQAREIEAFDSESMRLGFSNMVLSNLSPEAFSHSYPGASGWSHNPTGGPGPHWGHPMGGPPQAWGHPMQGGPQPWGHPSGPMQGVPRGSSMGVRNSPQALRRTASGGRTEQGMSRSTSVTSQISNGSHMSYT

[2] = target: Serine/threonine-protein kinase 35 (Homo sapiens) (UniProt Q8TDR2); experiment: Inhibition of human recombinant CLIK1 at 40 nM related to control ULK1
[3] = target: Tyrosine-protein kinase Yes (Homo sapiens) (UniProt P07947); experiment: Inhibition of human recombinant YES at 40 nM related to control ULK1
[4] = target: Casein kinase I isoform gamma-3 (Homo sapiens) (UniProt Q9Y6M4); experiment: Inhibition of human recombinant CK1g3 at 500 nM in presence of ATP by radiometric assay relative to control
[5] = target: Casein kinase II subunit alpha (Homo sapiens) (UniProt P68400); experiment: Inhibition of human recombinant CK2a1 at 500 nM related to control ULK1
[6] = target: T2, Aurora kinase C (Homo sapiens) (UniProt Q9UQB9); experiment: Inhibition of human recombinant AurC at 500 nM in presence of ATP by radiometric assay relative to control
T2 sequence (whole entry): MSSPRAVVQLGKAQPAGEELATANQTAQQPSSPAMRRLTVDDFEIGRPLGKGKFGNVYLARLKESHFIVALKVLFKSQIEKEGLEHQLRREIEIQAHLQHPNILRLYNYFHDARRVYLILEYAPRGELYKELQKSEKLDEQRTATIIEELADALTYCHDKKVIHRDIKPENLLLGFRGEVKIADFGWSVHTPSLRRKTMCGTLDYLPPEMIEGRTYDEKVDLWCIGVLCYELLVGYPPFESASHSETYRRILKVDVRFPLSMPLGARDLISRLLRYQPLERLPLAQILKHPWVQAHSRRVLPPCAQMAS
Outline: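 Part of a radiometric in vitro activity panel of 327 recombinant human kinases. Each kinase was tested in duplicate at one inhibitor concentration. Activity remaining was expressed as a percentage of the vehicle control, and percent inhibition was taken as 100 minus that value.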

[7] = target: LIM domain kinase 1 (Homo sapiens) (UniProt P53667); experiment: Inhibition of human recombinant LIMK1 at 500 nM related to control ULK1
[8] = target: T3, cGMP-dependent protein kinase 1 (Homo sapiens) (UniProt Q13976); experiment: Inhibition of human recombinant PKG1 at 500 nM related to control ULK1
T3 sequence (whole entry): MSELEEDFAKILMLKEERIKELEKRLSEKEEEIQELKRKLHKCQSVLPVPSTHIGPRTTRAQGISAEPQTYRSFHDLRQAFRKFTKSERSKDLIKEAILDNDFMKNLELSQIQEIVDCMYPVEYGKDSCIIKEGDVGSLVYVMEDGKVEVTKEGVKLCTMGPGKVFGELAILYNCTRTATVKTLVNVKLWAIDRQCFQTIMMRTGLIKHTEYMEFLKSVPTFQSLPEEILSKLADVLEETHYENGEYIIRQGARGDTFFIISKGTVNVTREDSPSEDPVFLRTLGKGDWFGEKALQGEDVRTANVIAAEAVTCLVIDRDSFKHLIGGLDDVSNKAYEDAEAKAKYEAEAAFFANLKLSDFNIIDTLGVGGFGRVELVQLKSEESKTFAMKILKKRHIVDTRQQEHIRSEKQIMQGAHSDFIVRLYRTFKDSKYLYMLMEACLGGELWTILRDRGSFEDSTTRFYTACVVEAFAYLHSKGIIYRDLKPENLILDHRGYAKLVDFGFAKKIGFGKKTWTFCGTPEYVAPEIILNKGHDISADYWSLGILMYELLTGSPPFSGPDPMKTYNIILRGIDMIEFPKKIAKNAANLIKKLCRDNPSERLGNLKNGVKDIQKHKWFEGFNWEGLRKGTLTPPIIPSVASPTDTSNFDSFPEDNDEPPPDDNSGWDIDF

[9] = target: Serine/threonine-protein kinase 26 (Homo sapiens) (UniProt Q9P289); experiment: Inhibition of human recombinant MST4 at 500 nM related to control ULK1
[10] = target: MAP kinase-interacting serine/threonine-protein kinase 2 (Homo sapiens, UniProt Q9HBH9); experiment: Inhibition of human recombinant MNK2 at 15 nM in presence of ATP by radiometric assay relative to control
Chain of MAP kinase-interacting serine/threonine-protein kinase 2 (Q9HBH9 whole entry, looked up): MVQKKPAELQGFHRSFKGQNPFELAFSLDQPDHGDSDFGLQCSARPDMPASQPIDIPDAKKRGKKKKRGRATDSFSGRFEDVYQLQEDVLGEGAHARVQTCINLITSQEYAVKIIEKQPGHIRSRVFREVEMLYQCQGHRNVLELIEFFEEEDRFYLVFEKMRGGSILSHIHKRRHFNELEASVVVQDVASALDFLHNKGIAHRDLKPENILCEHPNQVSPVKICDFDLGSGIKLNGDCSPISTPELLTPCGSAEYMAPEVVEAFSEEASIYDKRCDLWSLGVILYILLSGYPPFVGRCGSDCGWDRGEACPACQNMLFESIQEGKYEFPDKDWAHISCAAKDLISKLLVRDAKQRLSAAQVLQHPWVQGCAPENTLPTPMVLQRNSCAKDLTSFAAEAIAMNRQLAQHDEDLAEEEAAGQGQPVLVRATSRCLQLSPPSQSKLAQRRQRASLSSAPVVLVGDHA

Chain of Serine/threonine-protein kinase 26 (Homo sapiens) (Q9P289 2-416 limits assumed): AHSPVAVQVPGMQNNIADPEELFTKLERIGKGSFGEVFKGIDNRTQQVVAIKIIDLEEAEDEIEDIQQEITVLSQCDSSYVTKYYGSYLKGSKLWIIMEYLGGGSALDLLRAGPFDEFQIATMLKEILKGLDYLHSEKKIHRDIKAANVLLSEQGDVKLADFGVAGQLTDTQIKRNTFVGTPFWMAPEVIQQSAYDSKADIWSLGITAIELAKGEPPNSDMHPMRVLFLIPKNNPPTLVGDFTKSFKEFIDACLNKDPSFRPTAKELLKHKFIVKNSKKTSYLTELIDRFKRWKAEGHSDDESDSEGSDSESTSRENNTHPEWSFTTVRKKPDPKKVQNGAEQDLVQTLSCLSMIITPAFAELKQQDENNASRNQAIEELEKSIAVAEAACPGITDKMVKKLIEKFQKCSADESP
Chain of Tyrosine-protein kinase Yes (Homo sapiens) (P07947 2-543 limits assumed): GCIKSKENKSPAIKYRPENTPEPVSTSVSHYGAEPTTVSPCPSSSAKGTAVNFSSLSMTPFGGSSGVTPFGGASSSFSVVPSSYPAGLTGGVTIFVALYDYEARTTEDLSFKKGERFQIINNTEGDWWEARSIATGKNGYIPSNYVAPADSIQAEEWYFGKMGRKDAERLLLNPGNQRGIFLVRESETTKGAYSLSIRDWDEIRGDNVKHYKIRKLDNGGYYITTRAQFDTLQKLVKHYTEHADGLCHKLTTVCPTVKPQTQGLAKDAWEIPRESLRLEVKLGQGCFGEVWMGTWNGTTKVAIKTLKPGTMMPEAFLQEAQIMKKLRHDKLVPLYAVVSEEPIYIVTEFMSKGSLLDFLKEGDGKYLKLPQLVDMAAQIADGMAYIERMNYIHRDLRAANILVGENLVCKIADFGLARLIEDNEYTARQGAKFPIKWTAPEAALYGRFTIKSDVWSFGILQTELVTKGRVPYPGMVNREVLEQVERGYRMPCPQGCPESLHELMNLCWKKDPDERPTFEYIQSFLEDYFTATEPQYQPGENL
Chain of Serine/threonine-protein kinase 35 (Homo sapiens) (Q8TDR2 whole entry): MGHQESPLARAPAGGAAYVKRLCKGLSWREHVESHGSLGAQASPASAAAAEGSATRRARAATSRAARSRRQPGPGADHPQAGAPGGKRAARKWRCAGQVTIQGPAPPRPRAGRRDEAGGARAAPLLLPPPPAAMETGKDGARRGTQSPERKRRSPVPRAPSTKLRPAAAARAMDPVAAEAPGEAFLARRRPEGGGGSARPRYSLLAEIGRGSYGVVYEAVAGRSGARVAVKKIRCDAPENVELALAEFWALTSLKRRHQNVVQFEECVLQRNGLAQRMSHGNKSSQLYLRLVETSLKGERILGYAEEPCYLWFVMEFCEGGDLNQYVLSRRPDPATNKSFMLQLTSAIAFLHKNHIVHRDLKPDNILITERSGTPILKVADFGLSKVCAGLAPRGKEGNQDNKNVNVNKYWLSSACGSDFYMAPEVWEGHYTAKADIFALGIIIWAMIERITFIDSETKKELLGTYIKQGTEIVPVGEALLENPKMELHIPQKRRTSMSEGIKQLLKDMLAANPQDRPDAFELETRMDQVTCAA
Chain of LIM domain kinase 1 (Homo sapiens) (P53667 whole entry, looked up, the tested form may be a part): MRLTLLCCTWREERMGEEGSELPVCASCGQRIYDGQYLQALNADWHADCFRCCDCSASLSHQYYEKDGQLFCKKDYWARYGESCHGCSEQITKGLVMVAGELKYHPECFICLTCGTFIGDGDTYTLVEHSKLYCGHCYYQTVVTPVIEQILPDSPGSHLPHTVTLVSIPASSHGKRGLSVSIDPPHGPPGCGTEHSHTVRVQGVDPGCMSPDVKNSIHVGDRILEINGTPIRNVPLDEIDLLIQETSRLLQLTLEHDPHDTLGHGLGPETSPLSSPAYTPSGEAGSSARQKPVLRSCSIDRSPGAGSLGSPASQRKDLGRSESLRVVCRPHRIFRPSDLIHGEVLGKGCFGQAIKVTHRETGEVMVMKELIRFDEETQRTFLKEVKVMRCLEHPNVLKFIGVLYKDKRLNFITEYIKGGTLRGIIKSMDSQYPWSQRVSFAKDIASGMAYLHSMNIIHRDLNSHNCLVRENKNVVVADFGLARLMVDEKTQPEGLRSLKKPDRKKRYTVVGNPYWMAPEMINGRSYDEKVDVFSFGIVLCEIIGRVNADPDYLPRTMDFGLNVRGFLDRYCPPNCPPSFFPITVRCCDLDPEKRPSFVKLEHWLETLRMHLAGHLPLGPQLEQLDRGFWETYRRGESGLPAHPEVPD
Chain of Casein kinase I isoform gamma-3 (Homo sapiens) (Q9Y6M4 whole entry, looked up, canonical isoform): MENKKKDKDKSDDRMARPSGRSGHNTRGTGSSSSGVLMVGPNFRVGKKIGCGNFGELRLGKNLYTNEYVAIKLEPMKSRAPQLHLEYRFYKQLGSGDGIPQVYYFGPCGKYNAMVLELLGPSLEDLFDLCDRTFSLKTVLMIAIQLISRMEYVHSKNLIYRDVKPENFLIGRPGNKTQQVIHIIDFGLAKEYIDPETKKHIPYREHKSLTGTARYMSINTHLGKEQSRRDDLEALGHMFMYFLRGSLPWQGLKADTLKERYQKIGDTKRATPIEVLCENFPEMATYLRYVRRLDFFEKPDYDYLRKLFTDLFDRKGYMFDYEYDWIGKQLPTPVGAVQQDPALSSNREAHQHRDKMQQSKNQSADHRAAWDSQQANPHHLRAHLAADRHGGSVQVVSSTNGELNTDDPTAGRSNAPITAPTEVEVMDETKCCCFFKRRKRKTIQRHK
Chain of Casein kinase II subunit alpha (Homo sapiens) (P68400 whole entry, looked up): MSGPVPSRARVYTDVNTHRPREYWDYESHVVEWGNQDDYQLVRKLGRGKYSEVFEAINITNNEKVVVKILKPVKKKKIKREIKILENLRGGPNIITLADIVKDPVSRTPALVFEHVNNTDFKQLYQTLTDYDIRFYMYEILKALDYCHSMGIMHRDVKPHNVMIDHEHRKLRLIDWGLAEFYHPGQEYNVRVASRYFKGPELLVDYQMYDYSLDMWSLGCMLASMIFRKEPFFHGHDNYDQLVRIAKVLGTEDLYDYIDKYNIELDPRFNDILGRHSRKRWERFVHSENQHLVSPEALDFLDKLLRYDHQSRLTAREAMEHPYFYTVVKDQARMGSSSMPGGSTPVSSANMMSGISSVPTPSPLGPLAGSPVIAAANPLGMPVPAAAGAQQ

O=C(N[C@@H](C1CC1)C(F)(F)F)c1cc(-c2cnn3cc(-c4ccc(F)cc4)cnc23)cs1
fold change (FC) [1]: 0
fold change (FC) [2]: 0.01
fold change (FC) [3]: 0.32

CNC(=O)c1ccccc1Oc1nc(Nc2cc(OC)c(OC)c(OC)c2)ncc1Br
inhibition [4]: 0%
fold change (FC) [5]: 0.19
inhibition [6]: 73%
fold change (FC) [7]: 0.03
fold change (FC) [8]: 0.05
fold change (FC) [9]: 0

CC(C)[C@H](NC(=O)c1cc(-c2cnn3cc(-c4ccc(OCCN5CCCCC5)cc4)cnc23)cs1)C(F)(F)F
inhibition [10]: 26%
